Results as given in ChEMBL document CHEMBL1909507, “Substituted phenyl 4-(2-oxoimidazolidin-1-yl)benzenesulfonamides as antimitotics. Antiproliferative, antiangiogenic and antitumoral activity, and quantitative structure-activity relationships” (Eur J Med Chem, 2011).
pIC50: −log10 of the molar value. Active and inactive are the calls of the source. The calls are words filed in the database; no cut-off is given here.

Legend:
HT-29 = assay: Antiproliferative activity against human HT-29 cells after 48 hrs by SRB assay; format: functional, cell-based; settings: HT-29, 48 h
Summary of the method: (§1)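 Adherent cells were seeded per line (e.g. HT-29 5000, M21 3500, MCF7 7500, CHO and CHO-VV 3-2 and CHO-TAX 5-6 1000 cells/well) and grown 24 h at 37 °C, 5% CO₂. DMSO-solubilized drug was diluted in medium and added at 1000–0.98 nM for 48 h. Cells were fixed with cold 10% TCA and stained with 0.1% sulforhodamine B, with absorbance read at 530–565 nm.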

M21 [1] = assay: Antiproliferative activity against human M21 cells after 48 hrs by SRB assay; format: functional, cell-based; settings: M21, 48 h; summary of the method: as §1
MCF7 = assay: Antiproliferative activity against human MCF7 cells after 48 hrs by SRB assay; format: functional, cell-based; settings: MCF7, 48 h; summary of the method: as §1
CHO-TAX 5-6 [2] = assay: Ratio of IC50 for paclitaxel-resistant CHO-TAX 5-6 cells to IC50 for CHO cells; format: functional, Cricetulus griseus
Summary of the method: (§2)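 Each ratio is the IC50 in the resistant line divided by the IC50 in its parental line (CHO for CHO-TAX 5-6 and CHO-VV 3-2; CEM for CEM-VLB).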

CHO-VV 3-2 [3] = assay: Antiproliferative activity against colchicine and vinblastine-resistant CHO-VV 3-2 cells after 48 hrs by SRB assay; format: functional, cell-based; settings: Cricetulus griseus, CHO-VV 3-2, 48 h; summary of the method: as §1
CHO-VV 3-2 [4] = assay: Ratio of IC50 for colchicine and vinblastine-resistant CHO-VV 3-2 cells to IC50 for CHO cells; format: functional, Cricetulus griseus; summary of the method: as §2
[5] = Antiproliferative activity against human multidrug-resistant CEM/VLB cells after 48 hrs by SRB assay; format: functional
CCRF-CEM [6] = assay: Ratio of IC50 for human multidrug-resistant CEM/VLB cells to IC50 for human CEM cells; format: functional; summary of the method: as §2
M21 [7] = assay: Cell cycle arrest in human M21 cells assessed as accumulation at G0/G1 phase at 5 times IC50 after 24 hrs using propidium iodide staining by flow cytometric analysis (reference value: 61%); format: functional
Summary of the method: (§3)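 Cells were trypsinized, fixed in ice-cold ethanol, treated with RNase, and stained with propidium iodide (1 mg/mL stock) for 1 h on ice. Cell-cycle distribution was measured by flow cytometry.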

M21 [8] = assay: Cell cycle arrest in human M21 cells assessed as accumulation at S phase at 5 times IC50 after 24 hrs using propidium iodide staining by flow cytometric analysis (reference value: 30%); format: functional; summary of the method: as §3
M21 [9] = assay: Cell cycle arrest in human M21 cells assessed as accumulation at G2/M phase at 5 times IC50 after 24 hrs using propidium iodide staining by flow cytometric analysis (reference value: 9%); format: functional; summary of the method: as §3
MDA-MB-231 [10] = assay: Displacement of N,N'-ethylenebis(iodoacetamide) from beta-tubulin colchicine-binding site in human MDA-MB-231 cells at 1000 times IC50 preincubated for 2 hrs before N,N'-ethylenebis(iodoacetamide) addition measured after 1.5 hrs by chemiluminescence assay; format: cell-based
Summary of the method: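 EBI (100, final) was added for 1.5 h at 37 °C with drug present; control was 0.5% DMSO. Sonicated lysates (20 µg protein) were run on 10% SDS-PAGE and blotted with anti-β-tubulin TUB 2.1. The β-tubulin–EBI adduct was scored by ECL.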

M21 [11] = assay: Disruption of cytoskeleton microtubule structure of human M21 cells at 5 times IC50 after 16 hrs by indirect immunofluorescence assay; format: functional, cell-based
Summary of the method: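 Cells were fixed in 3.7% formaldehyde, permeabilized with saponin, and stained with anti-β-tubulin TUB 2.1, Alexa-488 anti-mouse secondary and DAPI. Fluorescence microscopy was used for imaging.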

[12] = Toxicity against fertilized chicken embryo assessed as mortality at 3 ug, iv by CAM assay; format: organism-based, Gallus gallus; settings: in vivo, read-out: Activity
Summary of the method: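 HT-1080 fibrosarcoma cells (3.5 × 10⁵ cells/egg) grafted onto the chorioallantoic membrane of fertilized chicken eggs (10 days preincubation). On day 11, drug in DMSO diluted into excipient (ethanol:cremophor:PBS 6.25:6.25:87.5) given iv at 3 µg per egg. Chick mortality recorded over 7-day tumor growth period. Untreated eggs as negative controls and for normalization. Cumulative results from two independent experiments, 10–12 eggs each.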

HT-1080 [13] = assay: Antitumor activity against human HT1080 cells xenografted in chicken chorioallantoic membrane assessed as inhibition of tumor growth at 3 ug, iv measured on day 17 by CAM assay; format: functional
Summary of the method: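 Fertilized chicken eggs were incubated 10 days, then 3.5 × 10⁵ HT-1080 cells/egg were applied to the exposed chorioallantoic membrane. On day 11, drug was given iv in DMSO diluted in excipient (ethanol:cremophor:PBS 6.25:6.25:87.5). Read-out was tumor wet weight as % of untreated eggs, plus chick mortality. Data were pooled from two independent experiments of 10–12 eggs each.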

K562 = assay: Antiproliferative activity against human K562 after 48 hrs by SRB assay; format: functional, cell-based; settings: K562, 48 h
L1210 = assay: Antiproliferative activity against mouse L1210 after 48 hrs by SRB assay; format: functional, cell-based; settings: L1210, 48 h
DU-145 = assay: Antiproliferative activity against human DU145 after 48 hrs by SRB assay; format: functional, cell-based; settings: DU-145, 48 h
HT-1080 [14] = assay: Antiproliferative activity against human HT1080 after 48 hrs by SRB assay; format: functional, cell-based; settings: HT-1080, 48 h; summary of the method: as §1
MDA-MB-231 [15] = assay: Antiproliferative activity against human MDA-MB-231 after 48 hrs by SRB assay; format: functional, cell-based; settings: MDA-MB-231, 48 h
SK-OV-3 = assay: Antiproliferative activity against human SKOV3 after 48 hrs by SRB assay; format: functional, cell-based; settings: SK-OV-3, 48 h; summary of the method: as §1
CCRF-CEM [16] = assay: Antiproliferative activity against human CEM after 48 hrs by SRB assay; format: functional, cell-based
CHO-TAX 5-6 [17] = assay: Antiproliferative activity against paclitaxel-resistant CHO-TAX 5-6 cells after 48 hrs by SRB assay; format: functional, cell-based; settings: Cricetulus griseus, CHO-TAX 5-6, 48 h; summary of the method: as §1
[18] = Antiproliferative activity against mouse B16F0 after 48 hrs by SRB assay
[19] = Antiproliferative activity against mouse P388D1 after 48 hrs by SRB assay; settings: P388D1, 48 h
CHO = assay: Antiproliferative activity against Chinese hamster CHO after 48 hrs by SRB assay; settings: Cricetulus griseus

`CCCCc1ccc(NS(=O)(=O)c2ccc(N3CCNC3=O)cc2)cc1` gave a pIC50 (HT-29) of 6.21, a pIC50 (M21 [1]) of 6.35 and a pIC50 (MCF7) of 6.11.
`Cc1ccc(NS(=O)(=O)c2ccc(N3CCNC3=O)cc2)c(C)c1` gave a pIC50 (HT-29) of 6.74, a pIC50 (M21 [1]) of 6.82 and a pIC50 (MCF7) of 6.64.
Molecule `CCCCOc1ccc(NS(=O)(=O)c2ccc(N3CCNC3=O)cc2)cc1` has a pIC50 (HT-29) of 6.20, a pIC50 (M21 [1]) of 6.24 and a pIC50 (MCF7) of 6.06.
In the case of `O=C1NCCN1c1ccc(S(=O)(=O)Nc2ccc3c(c2)Cc2ccccc2-3)cc1`, the pIC50 (HT-29) was 6.35, the pIC50 (M21 [1]) was 6.43 and the pIC50 (MCF7) was 6.32.
In the case of `Cc1ccc(NS(=O)(=O)c2ccc(N3CCNC3=O)cc2)cc1C`, the pIC50 (HT-29) was 6.64, the pIC50 (M21 [1]) was 7.03 and the pIC50 (MCF7) was 6.64.
With `Cc1ccccc1NS(=O)(=O)c1ccc(N2CCNC2=O)cc1` the pIC50 (HT-29) was 6.70, the pIC50 (M21 [1]) was 6.82 and the pIC50 (MCF7) was 6.55.
`O=C1NCCN1c1ccc(S(=O)(=O)Nc2ccc(C3CCCCC3)cc2)cc1` gave a pIC50 (HT-29) of under 6.00, a pIC50 (M21 [1]) of under 6.00 and a pIC50 (MCF7) of under 6.00.
`O=C1NCCN1c1ccc(S(=O)(=O)Nc2cccc(Oc3ccccc3)c2)cc1` gave a pIC50 (HT-29) of 6.70, a pIC50 (M21 [1]) of 7.08 and a pIC50 (MCF7) of 6.66.
In the case of `COc1ccccc1NS(=O)(=O)c1ccc(N2CCNC2=O)cc1`, the pIC50 (HT-29) was 6.26, the pIC50 (M21 [1]) was 6.52 and the pIC50 (MCF7) was 6.11.
In the case of `O=C1NCCN1c1ccc(S(=O)(=O)Nc2cccc(Cl)c2)cc1`, the “Ratio IC50” value (CHO-TAX 5-6 [2]) was 0.6, the pIC50 (CHO-VV 3-2 [3]) was 6.82 and the “Ratio IC50” value (CHO-VV 3-2 [4]) was 1.6. The pIC50 [5] was 6.77, the “Ratio IC50” value (CCRF-CEM [6]) was 2.2 and the Activity (M21 [7]) was 5%. For the same molecule, the Activity (M21 [8]) was 33%, the Activity (M21 [9]) was 62% and the Activity (MDA-MB-231 [10]) was “Active”. The Activity (M21 [11]) was “Active”, the mortality [12] was 8% and the inhibition (HT-1080 [13]) was “inactive”. It also gave a pIC50 (HT-29) of 7.26, a pIC50 (M21 [1]) of 7.60 and a pIC50 (MCF7) of 7.10. It also gave a pIC50 (K562) of 7.16, a pIC50 (L1210) of 7.11 and a pIC50 (DU-145) of 6.64. It also gave a pIC50 (HT-1080 [14]) of 7.17, a pIC50 (MDA-MB-231 [15]) of 6.70 and a pIC50 (SK-OV-3) of 7.15. It also gave a pIC50 (CCRF-CEM [16]) of 7.11, a pIC50 (CHO-TAX 5-6 [17]) of 7.24 and a pIC50 [18] of 6.72. For the same molecule, the pIC50 [19] was 7.11 and the pIC50 (CHO) was 7.02.
In the case of `CCCCCc1ccc(NS(=O)(=O)c2ccc(N3CCNC3=O)cc2)cc1`, the pIC50 (HT-29) was 6.00, the pIC50 (M21 [1]) was 6.06 and the pIC50 (MCF7) was under 6.00.
Molecule `COc1ccc(NS(=O)(=O)c2ccc(N3CCNC3=O)cc2)cc1OC` has a pIC50 (HT-29) of 6.28, a pIC50 (M21 [1]) of 6.47 and a pIC50 (MCF7) of 6.21.
In the case of `COc1ccc(NS(=O)(=O)c2ccc(N3CCNC3=O)cc2)cc1`, the pIC50 (HT-29) was 6.10, the pIC50 (M21 [1]) was 6.24 and the pIC50 (MCF7) was under 6.00.
`CC(=O)O[C@H]1C(=O)[C@@]2(C)[C@H]([C@H](OC(=O)c3ccccc3)[C@]3(O)C[C@H](OC(=O)[C@H](O)[C@@H](NC(=O)c4ccccc4)c4ccccc4)C(C)=C1C3(C)C)[C@]1(OC(C)=O)CO[C@@H]1C[C@@H]2O` [PACLITAXEL] gave a pIC50 [18] of 7.55 and a pIC50 [19] of 7.46.
`CC(C)(C)c1cc(NS(=O)(=O)c2ccc(N3CCNC3=O)cc2)cc(C(C)(C)C)c1` showed a pIC50 (HT-29) of under 6.00, a pIC50 (M21 [1]) of under 6.00 and a pIC50 (MCF7) of under 6.00.
In the case of `N#CCc1ccc(NS(=O)(=O)c2ccc(N3CCNC3=O)cc2)cc1`, the pIC50 (HT-29) was under 6.00, the pIC50 (M21 [1]) was under 6.00 and the pIC50 (MCF7) was under 6.00.
Molecule `Cc1cccc(NS(=O)(=O)c2ccc(N3CCNC3=O)cc2)c1C` has a pIC50 (HT-29) of 6.72, a pIC50 (M21 [1]) of 6.96 and a pIC50 (MCF7) of 6.64.
With `CCC(C)c1ccc(NS(=O)(=O)c2ccc(N3CCNC3=O)cc2)cc1` (stereo unspecified) the pIC50 (HT-29) was under 6.00, the pIC50 (M21 [1]) was under 6.00 and the pIC50 (MCF7) was under 6.00.
